Data reported in ChEMBL document CHEMBL1240409, “Design, synthesis and evaluation of (E)-alpha-benzylthio chalcones as novel inhibitors of BCR-ABL kinase” (Bioorg Med Chem, 2010).

Legend:
[1] = system: DU-145; assay: Growth inhibition of human DU145 cells after 96 hrs by trypan blue exclusion assay; type: functional; details: DU-145, 96 h
[2] = system: K562; assay: Growth inhibition of human K562 cells expressing p210Bcr/Abl after 96 hrs by trypan blue exclusion assay; type: functional, cell-based; details: K562, 96 h
In short: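 K562 cells were kept in RPMI with 10% FBS and penicillin–streptomycin at 37 °C under 5% CO2. Cells were seeded at 1 × 10^5 cells/mL with a range of compound concentrations, using DMSO as the negative control. After 96 h, viability was counted by Trypan blue exclusion and expressed as percent of DMSO control to derive GI50.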

Structure (SMILES)	GI50 [1] [µM]	GI50 [2] [µM]
Cc1ccc(S(=O)(=O)/C(=C/c2sccc2C)C(=O)c2ccc(Cl)cc2)cc1	10	10
Cc1ccc(/C=C(\C(=O)c2ccc(Cl)cc2)S(=O)(=O)Cc2ccc(F)cc2)s1	50	50
O=C(/C(=C\c1ccccc1OCc1ccccc1)S(=O)(=O)c1ccc(F)cc1)c1ccc(Cl)cc1	1	1
O=C(/C(=C\c1c[nH]c2ccccc12)S(=O)(=O)c1ccc(Br)cc1)c1ccc(Br)cc1	25	25
O=C(/C(=C\c1ccc(Br)c(O)c1)S(=O)(=O)c1ccc(Br)cc1)c1ccc(Br)cc1	50	50
COc1cc(OC)c(/C=C(\C(=O)c2ccc([N+](=O)[O-])cc2)S(=O)(=O)Cc2ccc(Cl)cc2)c(OC)c1	10	10
COc1cc(OC)c(C=C(SCc2ccccc2Cl)C(=O)c2ccc(Cl)cc2)c(OC)c1	25	10
O=C(O)c1ccc(C(=O)/C(=C\c2ccc(Br)c([N+](=O)[O-])c2)SCc2ccccc2Cl)cc1	1	1
O=C(O)c1ccc(C(=O)/C(=C\c2ccc(N3CCN(Cc4ccccc4)CC3)c([N+](=O)[O-])c2)SCc2ccc(F)cc2)cc1	1	1
O=C(/C(=C\c1ccc(OCc2ccccc2)cc1)SCc1ccc(Cl)cc1Cl)c1ccc(Cl)cc1	1	1
O=C(/C(=C\c1cc(Cl)cc(Cl)c1Cl)S(=O)(=O)Cc1ccc(Cl)cc1)c1ccc(Br)cc1	1	1
O=C(/C(=C\c1ccc(O)c([N+](=O)[O-])c1)SCc1ccccc1Cl)c1ccc(Cl)cc1	10	10
Cc1ccc(S(=O)(=O)/C(=C/c2ccccc2OCc2ccccc2)C(=O)c2ccc(Br)cc2)cc1	1	1
COc1ccccc1/C=C(/Sc1ccc(C)cc1)C(=O)c1ccc(Cl)cc1	25	10
Cc1ccc(S(=O)(=O)/C(=C/c2cccs2)C(=O)c2ccc(Cl)cc2)cc1	25	50
O=C(/C(=C\c1ccc(Cl)cc1)S(=O)(=O)c1ccc(Cl)cc1)c1ccc(Cl)cc1	25	10

Structure (SMILES)	GI50 [1] [µM]	GI50 [2] [µM]
O=C(/C(=C\c1ccc(Cl)c([N+](=O)[O-])c1)S(=O)(=O)c1ccc(Br)cc1)c1ccc(Br)cc1	10	1
Cc1ccc(/C=C(/SCc2ccc(Cl)cc2Cl)C(=O)c2ccc(Cl)cc2)s1	50	50
COc1ccccc1/C=C(\C(=O)c1ccc([N+](=O)[O-])cc1)S(=O)(=O)Cc1ccc(Cl)cc1	10	10
Cc1ccsc1/C=C(/SCc1ccc(Cl)c(Cl)c1)C(=O)c1ccc(Cl)cc1	50	50
O=C(/C(=C\c1csc([N+](=O)[O-])c1)S(=O)(=O)c1ccc(Br)cc1)c1ccc(Br)cc1	1	1
COc1ccc(/C=C(\C(=O)c2ccc(Cl)cc2)S(=O)(=O)Cc2ccccc2Cl)cc1	50	25
Cc1cc(C)cc(/C=C(/Sc2ccc(Br)cc2)C(=O)c2ccc(Cl)cc2)c1	10	1
COc1cc(OC)c(/C=C(\C(=O)c2ccc(Cl)cc2)S(=O)(=O)c2ccc(Br)cc2)c(OC)c1	> 100	> 100
COc1ccccc1/C=C(\C(=O)c1ccc(Cl)cc1)S(=O)(=O)Cc1ccc(Cl)cc1	25	25
Cc1ccsc1/C=C(\C(=O)c1ccc(Cl)cc1)S(=O)(=O)Cc1ccc(F)cc1	10	1
COc1cc(C(=O)/C(=C\c2ccc([N+](=O)[O-])c(O)c2)SCc2ccc(Br)cc2)cc(OC)c1OC	1	1
O=C(/C(=C\c1ccccc1OCc1ccccc1)S(=O)(=O)Cc1ccc(Cl)cc1)c1ccc(Br)cc1	10	1
Cc1ccc(S/C(=C/c2c(O)cc(O)cc2O)C(=O)c2ccc(Cl)cc2)cc1	> 100	> 100
O=C(/C(=C\c1cc(Cl)c(O)c(Cl)c1)S(=O)(=O)Cc1ccc(Br)cc1)c1ccc(Br)cc1	25	25
O=C(/C(=C\c1ccc(OC(F)(F)F)cc1)S(=O)(=O)c1ccc(Br)cc1)c1ccc(Br)cc1	25	25

Next, values leading:

GI50 [1] [µM]	GI50 [2] [µM]	Structure (SMILES)
50	1	O=C(/C(=C\c1c[nH]c2ccc(Br)cc12)SCc1ccc(F)cc1)c1ccc(Cl)cc1
25	25	Cc1ccc(CS/C(=C/c2cccc(Cl)c2Cl)C(=O)c2ccc(Cl)cc2)cc1
10	10	CN(C)c1ccc(/C=C(/SCc2ccc(F)cc2)C(=O)c2ccc(C(=O)O)cc2)cc1
10	1	O=C(/C(=C\c1ccc(Cl)c([N+](=O)[O-])c1)Sc1ccc(Br)cc1)c1ccc(Br)cc1
1	8	O=C(/C(=C\c1ccc(Br)cc1)Sc1ccccc1Br)c1ccc(Br)cc1
10	1	COc1ccccc1/C=C(/SCc1ccc(Cl)cc1)C(=O)c1ccc([N+](=O)[O-])cc1
> 100	50	O=C(/C(=C\c1cc([N+](=O)[O-])ccc1F)S(=O)(=O)Cc1ccc(F)cc1)c1ccc(Br)cc1
1	1	O=C(/C(=C\c1ccc(Br)c([N+](=O)[O-])c1)Sc1ccc(Br)cc1)c1ccc(Br)cc1
10	10	O=C(/C(=C\c1ccc(O)c([N+](=O)[O-])c1)SCc1ccc(Cl)cc1)c1ccc(Cl)cc1
20	> 50	O=C(C(=Cc1ccc(I)cc1)S(=O)(=O)Cc1ccc(I)cc1)c1ccc(Br)cc1
10	10	O=C(/C(=C\c1ccc(O)cc1)S(=O)(=O)Cc1ccc(F)cc1)c1ccc(Br)cc1
1	1	O=C(C(=Cc1ccc(O)c([N+](=O)[O-])c1)SCc1ccc(Br)cc1)c1ccc([N+](=O)[O-])c(Cl)c1
25	50	Cc1ccc(S/C(=C/c2ccc(Br)cc2)C(=O)c2ccc(Cl)cc2)cc1
1	1	CSc1ccc(/C=C(\C(=O)c2ccc(Br)cc2)S(=O)(=O)c2ccc(C)cc2)cc1
> 100	50	CN(C)c1ccc(/C=C(/SCc2ccccc2Cl)C(=O)c2ccc(Cl)cc2)cc1
25	25	O=C(/C(=C\c1ccc2ccccc2n1)SCc1ccc(F)cc1)c1ccc(Br)cc1
1	1	COc1cc(OC)c(/C=C(/SCc2ccc(F)cc2)C(=O)c2ccc(Br)cc2)c(OC)c1
10	25	CSc1ccc(/C=C(\C(=O)c2ccc(Cl)cc2)S(=O)(=O)Cc2ccc(C)cc2)cc1
50	50	Cc1ccsc1/C=C(/SCc1ccc(Cl)cc1)C(=O)c1ccc(Cl)cc1
50	> 100	Cc1ccsc1/C=C(/SCc1ccc(F)cc1)C(=O)c1ccc(Br)cc1
50	1	COc1ccc(/C=C(/Sc2ccc(Br)cc2)C(=O)c2ccc(Cl)cc2)cc1

GI50 [1] [µM]	GI50 [2] [µM]	Structure (SMILES)
10	1	O=C(O)c1ccc(C(=O)/C(=C\c2ccc([N+](=O)[O-])c(O)c2)SCc2ccc(Br)cc2)cc1
10	1	Cc1cc(C)cc(/C=C(/SCc2ccc(F)cc2)C(=O)c2ccc(Br)cc2)c1
1	1	COc1ccc(C(=O)/C(=C\c2ccc(OC)c(O)c2)Sc2ccc(F)cc2)cc1
25	25	Cc1ccsc1/C=C(/SCc1ccc(Cl)cc1)C(=O)c1ccc(Br)cc1
1	10	O=C(/C(=C\c1cc(Br)c(O)c(Br)c1)SCc1ccc(Br)cc1)c1ccc(Br)cc1
1	1	O=C(/C(=C\c1ccc(Br)cc1)SCc1ccc(Cl)cc1)c1ccc(Br)cc1
10	1	O=C(/C(=C\c1cccc(Cl)c1Cl)SCc1ccc(Cl)cc1)c1ccc(Cl)cc1
50	50	Cc1ccsc1/C=C(/SCc1ccc(F)cc1)C(=O)c1ccc(Cl)cc1
1	1	O=C(/C(=C\c1ccc([N+](=O)[O-])c(O)c1)SCc1ccc(Br)cc1)c1ccc([N+](=O)[O-])c(Cl)c1
50	1	COc1ccc(/C=C(/SCc2ccc(F)cc2)C(=O)c2ccc(Br)cc2)cc1
1	50	Cc1ccc(C)c(/C=C(/SCc2ccc(F)cc2)C(=O)c2ccc(Br)cc2)c1
50	50	O=C(/C(=C\c1ccc(Oc2ccccc2)cc1)Sc1ccc(Br)cc1)c1ccc(Br)cc1
1	1	COc1ccccc1/C=C(/SCc1ccc(Cl)cc1)C(=O)c1ccc(Cl)cc1
1	1	CCOc1ccc(/C=C(/SCc2ccc(F)cc2)C(=O)c2ccc(Cl)cc2)cc1OC
10	10	Cc1cc(C)cc(/C=C(/SCc2ccc(Cl)cc2)C(=O)c2ccc(Cl)cc2)c1
25	10	COc1ccc(/C=C(\C(=O)c2ccc(Br)cc2)S(=O)(=O)Cc2ccc(Cl)cc2)cc1
10	10	Cc1cc(C)cc(/C=C(/SCc2ccc(Br)cc2)C(=O)c2ccccc2Cl)c1
> 100	> 100	CN(C)c1ccc(/C=C(/Sc2ccccc2Br)C(=O)c2ccc(Br)cc2)cc1
10	10	Cc1ccc(CS/C(=C/c2cc(Cl)cc(Cl)c2)C(=O)c2ccc(Cl)cc2)cc1
10	1	O=C(/C(=C\c1ccc(O)cc1)SCc1ccc(F)cc1)c1ccc(Br)cc1
10	1	O=C(/C(=C\c1ccc(O)c([N+](=O)[O-])c1)SCc1ccc(Br)cc1)c1ccc(C(F)(F)F)cc1
